Data published in ChEMBL document CHEMBL5647686, “B cell receptor-induced phosphorylation of Pyk2 and focal adhesion kinase involves integrins and the Rap GTPases and is required for B cell spreading” (J Biol Chem, 2009).
Active and inactive are the calls of the source. The calls are words filed in the database; no cut-off is given here.

How the values were obtained:
[1] = target: Protein-tyrosine kinase 2-beta (Mus musculus) (UniProt Q9QVP9); assay: Inhibition of […] tyrosine phosphorylation of Pyk2 in mouse A20 cells induced by clustering LFA-1 with plate-bound Abs at 2.5 to 5 uM incubated for 45 mins before being stimulated with anti-LFA-1 Abs for 30 mins by immunoblotting; format: cell-based; details: dose 2.5-5 µM, time 75.0 min
Outline: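 A20 cells pretreated 45 min with inhibitor or DMSO were added for 30 min to wells coated with 2.63 μg/cm² anti-LFA-1 Abs. Lysates were cleared, and Pyk2 or FAK immunoprecipitates were blotted with 4G10 anti-Tyr(P).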

A20 [2] = assay: Inhibition of anti-Ig-induced tyrosine phosphorylation of ERK in mouse A20 cells under suspension conditions at 0.15 to 5 uM incubated for 45 mins before being stimulated with anti-IgG for 20 mins by immunoblotting; format: cell-based; details: dose 0.15-5 µM, time 65.0 min
Outline: (§1)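 A20 cells held in suspension in modified HEPES-buffered saline were treated with inhibitor at graded concentrations or DMSO for 45 min, then stimulated with 20 μg/ml anti-IgG for 20 min. Unstimulated controls were kept 45 min plus 20 min without stimulus. Cold lysis buffer was added, and lysates cleared. Pyk2 immunoprecipitates were blotted with 4G10 anti-Tyr(P) and reprobed for Pyk2. Whole lysates were blotted with 4G10 for total phosphotyrosine and for phospho-Erk.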

[3] = target: Protein-tyrosine kinase 2-beta (Mus musculus) (UniProt Q9QVP9); assay: Inhibition of anti-Ig-induced tyrosine phosphorylation of Pyk2 in mouse A20 cells plated on collagen/fibronectin ECM at 0.15 to 5 uM incubated for 45 mins before being stimulated with anti-IgG for 20 mins by immunoblotting; format: cell-based; details: dose 0.15-5 µM, time 65.0 min
A20 [4] = assay: Inhibition of anti-Ig-induced tyrosine phosphorylation of FAK in mouse A20 cells plated on collagen/fibronectin ECM conditions at 0.15 to 5 uM incubated for 45 mins before being stimulated with anti-IgG for 20 mins by immunoblotting; format: cell-based; details: dose 0.15-5 µM, time 65.0 min
[5] = target: Tyrosine-protein kinase SYK (Mus musculus) (UniProt P48025); assay: Inhibition of anti-Ig-induced SYK dependent overall protein tyrosine phosphorylation in mouse A20 cells under suspension conditions at 0.15 to 5 uM incubated for 45 mins before being stimulated with anti-IgG for 20 mins by immunoblotting; format: cell-based; details: dose 0.15-5 µM, time 65.0 min; outline: as §1
A20 [6] = assay: Inhibition of anti-IgG-induced B-cell spreading in mouse A20 cells plated on fibronectin assessed as reduction in number of A20 cells that developed an elongated and spread morphology at 2.5 uM for 1 to 4 hrs by immunofluorescence assay; format: functional, cell-based; details: time 1-4 hrs
Outline: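 A20 cells pretreated 45 min with DMSO or 2.5 μm inhibitor in RPMI 1640 with 2% FCS, plated at 37 °C on wells coated with 2.63 μg/cm² fibronectin (BSA-blocked), and stimulated with 10 μg/ml soluble anti-IgG for 1, 2 or 4 h. Phase-dark cells with elongated or irregular shape counted as spread. Percentage of adherent cells; >150 cells counted per experiment, three experiments; one-tailed paired t test.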

[7] = Toxicity in mouse A20 cells by 7-amino-actinomycin D staining; format: cell-based
[8] = target: Protein-tyrosine kinase 2-beta (Mus musculus) (UniProt Q9QVP9); assay: Inhibition of anti-Ig-induced tyrosine phosphorylation of Pyk2 in mouse A20 cells at 0.15 to 5 uM incubated for 45 mins before being stimulated with anti-IgG for 20 mins by immunoblotting; format: cell-based; details: dose 0.15-5 µM, time 65.0 min; outline: as §1
A20 [9] = assay: Inhibition of LFA-1 Ab-induced B-cell spreading in mouse A20 cells plated on anti-LFA-1 Ab coated plates at 2.5 uM for 1 to 3 hrs by immunofluorescence assay; format: functional, cell-based; details: time 1-3 hrs
Outline: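 A20 B lymphoma cells pretreated 45 min with DMSO or 2.5 μm inhibitor, then added to wells coated overnight at 4 °C with 2.63 μg/cm² rat anti-mouse LFA-1 mAb and blocked with 2% BSA/PBS. Incubated at 37 °C in RPMI 1640 with 2% FCS for 1 or 3 h. Cells scored as spread when phase dark, elongated or irregular with membrane processes. Percentage of adherent cells spread; mean ± S.E., >150 cells per experiment, three experiments; one-tailed paired t test vs DMSO.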

A20 [10] = assay: Inhibition of anti-Ig-induced SRC dependent overall protein tyrosine phosphorylation in mouse A20 cells under suspension conditions at 0.15 to 5 uM incubated for 45 mins before being stimulated with anti-IgG for 20 mins by immunoblotting; format: cell-based; details: dose 0.15-5 µM, time 65.0 min; outline: as §1

Chain of Protein-tyrosine kinase 2-beta (Mus musculus) (Q9QVP9 whole entry, looked up): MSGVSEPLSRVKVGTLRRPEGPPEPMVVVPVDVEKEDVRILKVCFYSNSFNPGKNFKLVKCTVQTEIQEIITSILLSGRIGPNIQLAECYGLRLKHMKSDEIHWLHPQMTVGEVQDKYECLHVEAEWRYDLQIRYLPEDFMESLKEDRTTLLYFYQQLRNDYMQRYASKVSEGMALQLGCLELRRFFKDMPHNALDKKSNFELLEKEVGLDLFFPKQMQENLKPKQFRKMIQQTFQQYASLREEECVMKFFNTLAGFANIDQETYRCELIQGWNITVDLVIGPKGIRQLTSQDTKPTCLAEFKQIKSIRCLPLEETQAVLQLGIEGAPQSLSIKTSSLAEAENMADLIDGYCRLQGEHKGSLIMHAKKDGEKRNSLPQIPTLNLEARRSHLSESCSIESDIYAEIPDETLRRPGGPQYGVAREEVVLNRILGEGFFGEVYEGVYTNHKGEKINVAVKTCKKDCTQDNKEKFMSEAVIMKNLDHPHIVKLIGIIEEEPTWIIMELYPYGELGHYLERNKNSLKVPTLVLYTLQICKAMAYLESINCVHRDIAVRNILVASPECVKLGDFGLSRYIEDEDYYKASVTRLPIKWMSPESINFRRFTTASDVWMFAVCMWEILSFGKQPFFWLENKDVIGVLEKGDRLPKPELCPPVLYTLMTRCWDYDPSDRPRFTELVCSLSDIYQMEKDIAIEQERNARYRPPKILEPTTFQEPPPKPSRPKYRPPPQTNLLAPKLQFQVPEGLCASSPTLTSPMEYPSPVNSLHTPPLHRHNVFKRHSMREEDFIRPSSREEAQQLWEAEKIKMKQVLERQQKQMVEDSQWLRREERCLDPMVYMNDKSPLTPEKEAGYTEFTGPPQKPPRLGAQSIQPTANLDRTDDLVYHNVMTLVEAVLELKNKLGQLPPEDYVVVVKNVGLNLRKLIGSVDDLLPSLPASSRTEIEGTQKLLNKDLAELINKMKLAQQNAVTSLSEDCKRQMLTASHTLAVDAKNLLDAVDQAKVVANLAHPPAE
Chain of Tyrosine-protein kinase SYK (Mus musculus) (P48025 whole entry, looked up): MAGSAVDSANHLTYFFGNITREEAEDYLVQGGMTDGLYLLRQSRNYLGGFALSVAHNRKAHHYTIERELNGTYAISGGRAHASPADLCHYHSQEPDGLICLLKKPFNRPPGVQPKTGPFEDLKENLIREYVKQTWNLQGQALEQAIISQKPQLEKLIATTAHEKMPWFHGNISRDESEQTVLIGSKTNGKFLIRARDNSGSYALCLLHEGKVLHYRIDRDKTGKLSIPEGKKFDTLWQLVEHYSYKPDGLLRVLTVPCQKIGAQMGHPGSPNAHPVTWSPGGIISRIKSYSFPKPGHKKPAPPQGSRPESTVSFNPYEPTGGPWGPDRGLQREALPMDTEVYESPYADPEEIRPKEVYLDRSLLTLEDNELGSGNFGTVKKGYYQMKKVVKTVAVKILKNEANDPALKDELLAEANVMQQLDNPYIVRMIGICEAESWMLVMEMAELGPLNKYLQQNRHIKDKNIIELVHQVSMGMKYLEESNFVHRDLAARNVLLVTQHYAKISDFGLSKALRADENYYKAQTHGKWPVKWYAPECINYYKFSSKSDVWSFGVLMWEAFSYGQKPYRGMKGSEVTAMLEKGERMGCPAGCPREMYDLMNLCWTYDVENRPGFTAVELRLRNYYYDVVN

inhibition [1]: Active | inhibition [3]: Active | inhibition [5]: inactive | inhibition [8]: Active
SMILES: CN(c1ccccc1CNc1nc(Nc2ccc3c(c2)CC(=O)N3)ncc1C(F)(F)F)S(C)(=O)=O
inhibition (A20 [2]): inactive | inhibition (A20 [4]): Active | inhibition (A20 [6]): Active | Activity [7]: Non-Toxic | inhibition (A20 [9]): Active | inhibition (A20 [10]): inactive
